Results: ChEMBL document CHEMBL1126826, “2'-(Trimethylammonio)ethyl 4-(hexadecyloxy)-3(S)-methoxybutanephosphonate: a novel potent antineoplastic agent” (J Med Chem, 1993)
Where “and” joins values, the source holds several entries; their conditions need not be identical. Equal values may be shown once.

Key:
[1] = Compounds were evaluated for antineoplastic activity against […] cells using clonogenic assays.; type: functional, cell-based; conditions: Mus musculus
In short: (§1)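 WEHI-3B murine cells grown in methyl cellulose/RPMI colony (clonogenic) assay with compound at a range of concentrations for 5 days in 60-mm dishes. Colonies counted after 5 days and expressed as percentage of untreated control colonies. Mean of three experiments run in triplicate ± SD. IC50 taken from the concentration-response.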

[2] = Effect on […] cell growth expressed as percent number of colonies compared to control at a concentration of 5 uM; type: functional, Mus musculus; in short: as §1
[3] = Effect on […] cell growth expressed as percent number of colonies compared to control at a concentration of 10 uM; type: functional, Mus musculus; in short: as §1
[4] = Effect on […] cell growth expressed as percent number of colonies compared to control at a concentration of 2.5 uM; type: functional, Mus musculus; in short: as §1
[5] = Effect on […] cell growth expressed as percent number of colonies compared to control at a concentration of 20 uM; type: functional, Mus musculus; in short: as §1
[6] = Effect on […] cell growth expressed as percent number of colonies compared to control at a concentration of 1.2 uM; type: functional, Mus musculus; in short: as §1
[7] = Effect on […] cell growth expressed as percent number of colonies compared to contro at a concentration of 0.6 uM; type: functional, cell-based; conditions: Mus musculus; in short: as §1
[8] = Effect on […] cell growth expressed as percent number of colonies compared to contro at a concentration of 10 uM; type: functional, Mus musculus; in short: as §1
[9] = Effect on […] cell growth expressed as percent number of colonies compared to contro at a concentration of 5 uM; type: functional, Mus musculus; in short: as §1
[10] = Effect on […] cell growth expressed as percent number of colonies compared to contro at a concentration of 2.5 uM; type: functional, Mus musculus; in short: as §1
[11] = Compounds were evaluated for antineoplastic activity against […] cells using clonogenic assays; type: functional, cell-based; conditions: Mus musculus; in short: as §1
[12] = Effect on […] cell growth expressed as percent number of colonies compared to contro at a concentration of 20 uM; type: functional, Mus musculus; in short: as §1
[13] = Effect on […] cell growth expressed as percent number of colonies compared to contro at a concentration of 1.2 uM; type: functional, Mus musculus; in short: as §1

| Structure (SMILES) | IC50 [1] | Control [2] | Control [3] | Control [4] | Control [5] | Control [6] | percent of control colonies [7] | Control [8] | Control [9] | Control [10] | IC50 [11] | Control [12] | Control [13] |
| --- | --- | --- | --- | --- | --- | --- | --- | --- | --- | --- | --- | --- | --- |
| CCCCCCCCCCCCCCCCOC[C@H](CCP(=O)([O-])OCC[N+](C)(C)C)OC | 2500 nM | 58% and 48% | 30% | 88% | 32% | 95% |  |  |  |  |  |  |  |
| CCCCCCCCCCCCCCCCCCOCC(COP(=O)([O-])OCC[N+](C)(C)C)OC (stereo not drawn) [EDELFOSINE] |  |  |  |  |  |  | 105% | 36% | 48% | 68% | 2500 nM | 30% | 91% |
